The target of data set [1] is T1, Broad substrate specificity ATP-binding cassette transporter ABCG2 (Homo sapiens, UniProt Q9UNQ0).
T1 sequence (Q9UNQ0 whole entry): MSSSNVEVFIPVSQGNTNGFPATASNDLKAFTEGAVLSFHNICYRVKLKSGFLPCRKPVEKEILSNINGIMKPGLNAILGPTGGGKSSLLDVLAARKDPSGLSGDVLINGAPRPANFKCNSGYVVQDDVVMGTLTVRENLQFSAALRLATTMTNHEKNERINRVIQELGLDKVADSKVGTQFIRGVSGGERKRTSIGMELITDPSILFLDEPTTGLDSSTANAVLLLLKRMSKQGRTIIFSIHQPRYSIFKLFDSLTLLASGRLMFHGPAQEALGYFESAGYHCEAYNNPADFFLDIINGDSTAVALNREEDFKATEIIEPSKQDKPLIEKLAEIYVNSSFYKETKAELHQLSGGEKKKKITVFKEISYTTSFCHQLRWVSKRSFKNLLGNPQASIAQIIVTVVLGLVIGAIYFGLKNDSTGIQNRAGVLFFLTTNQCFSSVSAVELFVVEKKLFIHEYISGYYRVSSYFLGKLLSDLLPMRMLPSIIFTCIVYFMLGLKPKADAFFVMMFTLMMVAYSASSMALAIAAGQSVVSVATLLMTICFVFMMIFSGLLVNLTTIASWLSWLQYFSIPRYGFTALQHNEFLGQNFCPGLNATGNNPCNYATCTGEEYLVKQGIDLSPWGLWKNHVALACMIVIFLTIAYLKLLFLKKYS
Nature of the data set: Inhibition of ABCG2 (unknown origin) in HEK293 cells assessed as maximal inhibition of mitoxantrone efflux by fluorescence based flow cytometry. The data set is classed as cell-based. The method, boiled down: (§1)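 Efflux assay in HEK293-ABCG2 cells, with parental HEK293 cells as negative control. Cells seeded at 5×10^4/well overnight, then given compound plus 4 µM mitoxantrone (0.5% DMSO) for 30 min at 37 °C. Cells washed, trypsinized and resuspended in cold DPBS with 2% BSA.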
(In flow cytometry, cells or beads pass a laser one at a time.)

For data set [2], the target named is T2, ABCB1 (Homo sapiens, UniProt P08183). In words: Inhibition of ABCB1 (unknown origin) expressed in NIH/3T3 cells assessed as maximal inhibition at 10 uM by FACS based flow cytometry.
Data set [3] is described as follows: Cytotoxicity against human HEK293 cells assessed as cell viability at 10 uM measured after 72 hrs by MTT assay. The data set is classed as cell-based. Particulars: read-out: Activity. (Formazan colour is commonly taken as a measure of viable cells.)
The target in data set [4] is T2, ABCB1. Nature of the data set: Inhibition of ABCB1 (unknown origin) expressed in NIH/3T3 cells assessed as maximal inhibition at 1 uM by FACS based flow cytometry.
The target in data set [5] is T3, ABCC1 (MRP1) (Homo sapiens, UniProt P33527). In words: Inhibition of ABCC1 (unknown origin) expressed in Flp-In-293 cells assessed as maximal inhibition at 1 uM by FACS based flow cytometry.
Data set [6] deals with T1, Broad substrate specificity ATP-binding cassette transporter ABCG2. In words: (§2) Inhibition of ABCG2 (unknown origin) in HEK293 cells assessed as maximal inhibition of mitoxantrone efflux at 1 uM by fluorescence based flow cytometry relative to control. The format is cell-based. The conditions noted are these: hek293, 1 µM. The gist of the method: as §1
Data set [7] shares this target. In words: Inhibition of ABCG2 (unknown origin) expressed in HEK293 cells assessed as maximal inhibition at 1 uM by FACS based flow cytometry. Particulars: hek293, 1 µM.
Data set [8] in a line: Cytotoxicity against human HEK293 cells assessed as cell viability at 20 uM measured after 72 hrs by MTT assay. The format is cell-based. Particulars: read-out: Activity.
Data set [9] addresses T3, ABCC1 (MRP1). Nature of the data set: Inhibition of ABCC1 (unknown origin) expressed in Flp-In-293 cells assessed as maximal inhibition at 10 uM by FACS based flow cytometry.
Another data set deals with T4, ABCG2 (Homo sapiens, UniProt Q9UNQ0).
T4 sequence (Q9UNQ0 whole entry): T1 sequence (Q9UNQ0 whole entry)
The data set is described as §2. The conditions noted are these: HEK293 cells with ABCG2, probe mitoxantrone, read-out: Imax. The data set is classed as cell-based. The method, boiled down:
as §1

The structures appear in SMILES notation.

T3 sequence (P33527 whole entry): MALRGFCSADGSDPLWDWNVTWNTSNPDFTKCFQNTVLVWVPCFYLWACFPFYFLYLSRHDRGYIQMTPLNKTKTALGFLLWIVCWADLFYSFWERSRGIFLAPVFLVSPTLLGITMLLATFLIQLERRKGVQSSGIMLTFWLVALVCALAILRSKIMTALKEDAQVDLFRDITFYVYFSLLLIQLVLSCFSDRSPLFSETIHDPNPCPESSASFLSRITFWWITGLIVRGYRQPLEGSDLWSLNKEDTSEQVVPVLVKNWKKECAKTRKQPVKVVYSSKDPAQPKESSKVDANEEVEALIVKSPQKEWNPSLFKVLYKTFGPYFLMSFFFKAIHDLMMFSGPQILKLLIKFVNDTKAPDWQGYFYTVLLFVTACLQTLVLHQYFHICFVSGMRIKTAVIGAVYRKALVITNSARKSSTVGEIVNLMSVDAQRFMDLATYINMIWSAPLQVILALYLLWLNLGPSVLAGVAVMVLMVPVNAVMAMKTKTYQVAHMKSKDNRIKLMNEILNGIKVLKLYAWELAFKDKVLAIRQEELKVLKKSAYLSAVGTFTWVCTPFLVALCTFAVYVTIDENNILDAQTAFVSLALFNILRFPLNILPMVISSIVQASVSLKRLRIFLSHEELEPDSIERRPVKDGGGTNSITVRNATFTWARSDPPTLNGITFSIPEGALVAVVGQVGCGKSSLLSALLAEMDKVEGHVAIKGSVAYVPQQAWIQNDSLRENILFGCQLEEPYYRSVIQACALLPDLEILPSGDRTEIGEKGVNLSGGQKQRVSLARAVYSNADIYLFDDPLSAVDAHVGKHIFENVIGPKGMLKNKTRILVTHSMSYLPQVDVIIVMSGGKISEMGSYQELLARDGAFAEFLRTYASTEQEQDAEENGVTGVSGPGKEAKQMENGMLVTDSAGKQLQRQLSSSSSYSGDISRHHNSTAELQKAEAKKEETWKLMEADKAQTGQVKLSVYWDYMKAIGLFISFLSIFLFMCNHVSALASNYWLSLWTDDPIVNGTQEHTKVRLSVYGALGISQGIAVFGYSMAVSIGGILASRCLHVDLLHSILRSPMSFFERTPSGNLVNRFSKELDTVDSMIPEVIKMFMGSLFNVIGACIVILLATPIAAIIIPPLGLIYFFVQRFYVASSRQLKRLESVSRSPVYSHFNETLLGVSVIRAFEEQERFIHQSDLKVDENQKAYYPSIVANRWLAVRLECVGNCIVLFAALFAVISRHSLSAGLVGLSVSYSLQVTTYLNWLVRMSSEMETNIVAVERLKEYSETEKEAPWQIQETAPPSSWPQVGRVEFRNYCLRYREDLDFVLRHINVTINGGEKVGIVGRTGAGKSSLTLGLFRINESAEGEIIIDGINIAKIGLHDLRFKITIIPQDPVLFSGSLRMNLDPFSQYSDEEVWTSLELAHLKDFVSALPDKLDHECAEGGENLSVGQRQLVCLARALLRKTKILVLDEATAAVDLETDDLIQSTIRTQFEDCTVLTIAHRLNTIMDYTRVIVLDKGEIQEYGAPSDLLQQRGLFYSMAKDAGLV
T2 sequence (P08183 whole entry): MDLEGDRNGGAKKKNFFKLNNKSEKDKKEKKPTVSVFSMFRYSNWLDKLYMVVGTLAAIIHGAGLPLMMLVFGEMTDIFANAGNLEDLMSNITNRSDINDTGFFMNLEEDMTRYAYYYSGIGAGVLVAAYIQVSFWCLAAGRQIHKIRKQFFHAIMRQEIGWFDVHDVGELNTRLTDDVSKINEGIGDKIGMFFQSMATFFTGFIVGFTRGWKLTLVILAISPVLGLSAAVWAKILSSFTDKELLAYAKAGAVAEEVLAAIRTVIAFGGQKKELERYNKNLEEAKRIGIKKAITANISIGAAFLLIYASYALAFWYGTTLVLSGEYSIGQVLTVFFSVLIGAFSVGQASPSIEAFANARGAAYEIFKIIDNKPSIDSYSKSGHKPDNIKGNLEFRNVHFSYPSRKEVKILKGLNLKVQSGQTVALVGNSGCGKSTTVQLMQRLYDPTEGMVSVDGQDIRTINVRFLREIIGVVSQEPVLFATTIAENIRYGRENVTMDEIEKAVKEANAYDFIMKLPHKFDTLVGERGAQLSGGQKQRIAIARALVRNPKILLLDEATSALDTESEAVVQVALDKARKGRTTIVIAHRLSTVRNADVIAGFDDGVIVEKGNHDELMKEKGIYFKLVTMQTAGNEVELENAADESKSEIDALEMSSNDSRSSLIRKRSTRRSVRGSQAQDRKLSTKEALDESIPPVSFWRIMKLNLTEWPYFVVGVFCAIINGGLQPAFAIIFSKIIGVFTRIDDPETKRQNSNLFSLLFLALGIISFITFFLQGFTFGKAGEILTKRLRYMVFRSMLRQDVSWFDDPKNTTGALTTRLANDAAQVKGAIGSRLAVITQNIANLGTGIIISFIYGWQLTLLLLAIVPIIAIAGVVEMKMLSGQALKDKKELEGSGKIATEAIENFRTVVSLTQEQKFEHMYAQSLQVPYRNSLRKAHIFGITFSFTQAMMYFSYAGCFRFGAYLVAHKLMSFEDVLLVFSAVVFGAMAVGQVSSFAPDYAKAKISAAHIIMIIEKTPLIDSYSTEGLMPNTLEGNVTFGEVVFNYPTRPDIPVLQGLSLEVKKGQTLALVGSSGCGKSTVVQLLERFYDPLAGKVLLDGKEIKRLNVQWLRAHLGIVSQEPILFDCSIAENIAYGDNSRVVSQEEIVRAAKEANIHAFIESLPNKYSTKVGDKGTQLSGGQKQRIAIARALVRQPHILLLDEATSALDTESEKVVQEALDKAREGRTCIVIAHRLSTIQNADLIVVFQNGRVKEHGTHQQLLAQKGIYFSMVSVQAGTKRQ

What is called EC50 is the concentration that produces a half-maximal response. What is called inhibition is the percentage by which the read-out fell short of the control. On to `COC(=O)[C@H](Cc1ccccc1)NC(=O)c1cc(=O)c2c(OCc3ccc(Br)cc3)cccc2o1`, for which the 50% effective concentration (EC50) in data set [1] came to 270 nM. At ABCB1 [2], the inhibition at 10 µM is 7%. The viability at 72 h, 10 µM in data set [3] was 84%. Also, the figures for the inhibition at 1 µM on ABCB1 [4] and at ABCC1 (MRP1) [5] were 6% and 23%, respectively.
With `COC(=O)[C@H](Cc1c[nH]c2ccccc12)NC(=O)c1cc(=O)c2c(OCc3ccccc3Br)cccc2o1`, the EC50 in data set [1] was found to be 600 nM. Moreover, in data set [6], the Imax stood at 94%. In addition, on ABCB1 [2], the inhibition at 10 µM stood at 5%. In addition, the viability at 72 h, 10 µM in [3] was 88%. Moreover, the inhibition at 1 µM is 7% at ABCB1 [4] and 23% at ABCC1 (MRP1) [5]. The “inhibition (INH)” value in data set [7] amounted to 94%.
`COC(=O)[C@@H](Cc1c[nH]c2ccccc12)NC(=O)c1cc(=O)c2c(OCc3ccc(Br)cc3)cccc2o1`: the EC50 in data set [1] came out at 290 nM. Also, the Imax in data set [6] worked out at 85%. Further, the inhibition at 10 µM on ABCB1 [2] was 6%. The viability at 72 h, 10 µM in data set [3] worked out at 102%. Moreover, the inhibition at 1 µM at ABCB1 [4] stood at 7%; on ABCC1 (MRP1) [5], 11.9%. Also, the “inhibition (INH)” value in data set [7] stood at 85%.
In the case of `CC[C@@H](C)[C@H](NC(=O)c1cc(=O)c2c(OCc3ccccc3Br)cccc2o1)C(=O)N[C@H](C(=O)OC)C(C)C`, in data set [1], the EC50 stood at 70 nM. The Imax in [6] worked out at 85%. Moreover, in data set [8], the viability at 72 h, 20 µM is 102%. Moreover, the inhibition at 10 µM at ABCB1 [2] was determined as 0%. Further, the inhibition at 1 µM at ABCB1 [4] turned out to be 0%; at ABCC1 (MRP1) [5], 11%. In [7], the “inhibition (INH)” value came to 85%.
On to `CC[C@@H](C)[C@H](NC(=O)c1cc(=O)c2c(OCc3ccc(Br)cc3)cccc2o1)C(=O)N[C@@H](CC(C)C)C(=O)OC`, for which the EC50 in [1] was 110 nM. The Imax in data set [6] is reported as 52%. In addition, in data set [8], the viability at 72 h, 20 µM came to 101%. In addition, the inhibition at 10 µM on ABCB1 [2] was found to be 6%. For the same compound, the results for the inhibition at 1 µM at ABCB1 [4] and on ABCC1 (MRP1) [5] were 4% and 11%, respectively. Besides, the “inhibition (INH)” value in data set [7] is 52%.
Regarding `COC(=O)[C@H](Cc1ccccc1)NC(=O)c1cc(=O)c2c(OCc3ccccc3Br)cccc2o1`, the EC50 in [1] was 100 nM. Besides, the inhibition at 10 µM on ABCB1 [2] is 6%. In addition, in data set [3], the viability at 72 h, 10 µM was 82%. Besides, the inhibition at 1 µM on ABCB1 [4] came out at 5%; at ABCC1 (MRP1) [5] it was 26%.
On to `CC[C@@H](C)[C@H](NC(=O)c1cc(=O)c2c(OCc3ccccc3Br)cccc2o1)C(=O)N[C@@H](CC(C)C)C(=O)OC`, for which, in data set [1], the concentration for a half-maximal effect (EC50) amounted to 70 nM. Further, the Imax in data set [6] was determined as 83%. Also, the viability at 72 h, 20 µM in [8] is 104%. Also, the inhibition at 10 µM stood at 2% at ABCB1 [2] and 13% on ABCC1 (MRP1) [9]. Further, the values for the inhibition at 1 µM at ABCB1 [4] and on ABCC1 (MRP1) [5] were 2% and 10%, respectively. Besides, in [7], the “inhibition (INH)” value amounted to 83%.
Consider `COC(=O)[C@H](CC(C)C)NC(=O)c1cc(=O)c2c(OCc3ccccc3Br)cccc2o1`, for which the concentration giving a half-maximal response (EC50) in data set [1] came out at 140 nM. Also, in data set [6], the Imax is listed as 115%. At ABCB1 [2], the inhibition at 10 µM was 5%. Moreover, the viability at 72 h, 10 µM in data set [3] was found to be 87%. The inhibition at 1 µM on ABCB1 [4] was found to be 7%; at ABCC1 (MRP1) [5], 20%. For the same compound, the “inhibition (INH)” value in [7] was found to be 115%.
For the compound `CC[C@@H](C)[C@H](NC(=O)c1cc(=O)c2c(OCc3ccc(Br)cc3)cccc2o1)C(=O)OC`, the concentration for a half-maximal effect (EC50) in [1] came to 590 nM. Moreover, the Emax at 1 µM on ABCG2 was found to be 115%.
As for `CC[C@@H](C)[C@H](NC(=O)c1cc(=O)c2c(OCc3ccccc3Br)cccc2o1)C(=O)OC`, the EC50 in data set [1] stood at 100 nM. The Imax in [6] stood at 78%. The inhibition at 1 µM on ABCC1 (MRP1) [5] came out at 5%. For the same compound, the “inhibition (INH)” value in data set [7] came to 78%.
Turning to `COC(=O)[C@@H](NC(=O)c1cc(=O)c2c(OCc3ccccc3Br)cccc2o1)C(C)C`, the EC50 in [1] came to 50 nM. Further, the Imax in data set [6] is 87%. For the same compound, at ABCB1 [2], the inhibition at 10 µM is 7%. For the same compound, in data set [3], the viability at 72 h, 10 µM is 76%. Moreover, the inhibition at 1 µM stood at 8% at ABCB1 [4] and 13% on ABCC1 (MRP1) [5]. The “inhibition (INH)” value in data set [7] was 87%.
Regarding `COC(=O)[C@H](Cc1c[nH]c2ccccc12)NC(=O)c1cc(=O)c2c(OCc3ccc(Br)cc3)cccc2o1`, the EC50 in data set [1] stood at 480 nM. Besides, in data set [6], the Imax was 96%. Besides, the inhibition at 10 µM at ABCB1 [2] is 6%. In addition, the viability at 72 h, 10 µM in data set [3] turned out to be 77%. In addition, the inhibition at 1 µM on ABCB1 [4] came to 7%; at ABCC1 (MRP1) [5] it was 10.3%. Moreover, the “inhibition (INH)” value in data set [7] stood at 96%.
Take `CC[C@@H](C)[C@H](NC(=O)c1cc(=O)c2c(OCc3ccc(Br)cc3)cccc2o1)C(=O)N[C@H](C(=O)OC)C(C)C`: the EC50 in data set [1] worked out at 250 nM. Moreover, the Imax in data set [6] was 72%. Further, in [8], the viability at 72 h, 20 µM was found to be 89%. Further, the inhibition at 10 µM at ABCB1 [2] amounted to 11%. Also, the inhibition at 1 µM was 2% on ABCB1 [4] and 12% at ABCC1 (MRP1) [5]. For the same compound, the “inhibition (INH)” value in [7] turned out to be 72%.

These data come from ChEMBL document CHEMBL4706507, “Chromones bearing amino acid residues: Easily accessible and potent inhibitors of the breast cancer resistance protein ABCG2” (Eur J Med Chem, 2020).
